From ChEMBL document CHEMBL3120126, “Discovery of hepatitis C virus NS3-4A protease inhibitors with improved barrier to resistance and favorable liver distribution” (J Med Chem, 2014)

How the values were obtained:
[1] = Oral bioavailability in rat at 10 mg/kg; format: ADME, organism-based; conditions: in vivo
Method in brief: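 Bioavailability was derived from rat oral dosing in 1% N-methyl-2-pyrrolidone, 0.5% Methocel and 0.3% Tween-80, compared with intravenous dosing in a 70% PEG-400-based vehicle.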

[2] = Drug uptake in rat liver after 8 hrs; format: ADME, tissue-based; conditions: read-out: Drug uptake
[3] = Volume of distribution at steady state in rat at 4 mg/kg, iv; format: ADME, organism-based; parameters: dose 4 mg/kg, route intravenous; conditions: in vivo, read-out: Vdss
Method in brief: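 Rats received intravenous dosing in a vehicle of 70% PEG-400.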

Liver = experiment: Liver-to-plasma partition coefficient in rat
[4] = Cmax in rat at 10 mg/kg, po; format: ADME, organism-based; parameters: dose 10 mg/kg, route oral; conditions: in vivo
[5] = AUC in rat at 10 mg/kg, po; format: ADME, organism-based; parameters: dose 10 mg/kg, route oral; conditions: plasma

Row | Compound | bioavailability [1] [%] | concentration at 8 h [2] [µM] | Vd [3] [L/kg] | Kp (Liver) | Cmax [4] [µM] | AUC [5] [µM·h]
1 | COc1ccc2c(O[C@@H]3C[C@H]4C(=O)N[C@]5(C(=O)NS(=O)(=O)C6CC6)C[C@H]5/C=C\CCCCC[C@H](NC(=O)c5ccn(CC(F)(F)F)n5)C(=O)N4C3)cc(OC(C)C)nc2c1C | 11 | 11 | 3.3 | 360 | 0.88 | 1.3
2 | COc1ccc2c(O[C@@H]3C[C@H]4C(=O)N[C@]5(C(=O)NS(=O)(=O)C6(C)CC6)C[C@H]5/C=C\CCCCC[C@H](NC(=O)c5cnn(C)n5)C(=O)N4C3)cc(OC(C)C)nc2c1C | 16 | 73 | 2 | > 1500 | 0.87 | 1.4
3 | COc1ccc2c(O[C@@H]3C[C@H]4C(=O)N[C@]5(C(=O)NS(=O)(=O)C6CC6)C[C@H]5/C=C\CCCCC[C@H](NC(=O)c5ccn(CC(F)F)n5)C(=O)N4C3)cc(OC(C)C)nc2c1C | 6.1 | 6.5 | 0.86 | 323 | 0.3 | 0.36
4 | COc1ccc2c(O[C@@H]3C[C@H]4C(=O)N[C@]5(C(=O)NS(=O)(=O)C6(C)CC6)C[C@H]5/C=C\CCCCC[C@H](NC(=O)c5ccn(C)n5)C(=O)N4C3)cc(OC(C)C)nc2c1C | 14 | 56 | 0.97 | > 1500 | 1.3 | 1.4
